According to ChEMBL document CHEMBL1140738, “New trisubstituted 1,2,4-triazole derivatives as potent ghrelin receptor antagonists. 3. Synthesis and pharmacological in vitro and in vivo evaluations” (J Med Chem, 2008):
The source made the active and inactive calls. The calls are words filed in the database; no cut-off is given here. Where a SMILES comes first, the peptide text is derived from it. [ ]: non-standard residue; d: D form. dTrp(2-Me) = Cc1[nH]c2ccccc2c1C[C@@H](N)C(=O)O

Key:
Rattus norvegicus [1] = assay: Inhibition of hexarelin induced food intake per 100 gm of body weight in rat at 320 ug/kg, sc after 6 hrs; assay type: functional
Summary of the method: (§1)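 Rats dosed subcutaneously with compound (160 µg/kg alone, or graded 20, 80, 160, 320 µg/kg) with or without hexarelin 80 µg/kg sc. Cumulative food intake at 2 and 6 h expressed as g food per 100 g body weight; % variation versus hexarelin at 6 h = 100 × (compound+hexarelin − hexarelin)/hexarelin.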

Rattus norvegicus [2] = assay: Effect on growth hormone secretion in infant rat at 80 ug/kg, sc at 160 ug/kg, sc in presence of hexarelin; assay type: functional
Summary of the method: (§2)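 Infant rats given sc injection of compound at 160 µg/kg and/or hexarelin at 80 µg/kg; plasma rat GH measured (ng/mL).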

Rattus norvegicus [3] = assay: Effect on growth hormone secretion at 160 ug/kg, sc; assay type: functional; summary of the method: as §2
[4] = target: T1, Growth hormone secretagogue receptor type 1 (Homo sapiens, UniProt Q92847); assay: Displacement of 125I]-His9-ghrelin from human GHSR1a expressed in LLCPK1 cells; assay type: cell-based, LLC-PK1
T1 sequence (Q92847 whole entry): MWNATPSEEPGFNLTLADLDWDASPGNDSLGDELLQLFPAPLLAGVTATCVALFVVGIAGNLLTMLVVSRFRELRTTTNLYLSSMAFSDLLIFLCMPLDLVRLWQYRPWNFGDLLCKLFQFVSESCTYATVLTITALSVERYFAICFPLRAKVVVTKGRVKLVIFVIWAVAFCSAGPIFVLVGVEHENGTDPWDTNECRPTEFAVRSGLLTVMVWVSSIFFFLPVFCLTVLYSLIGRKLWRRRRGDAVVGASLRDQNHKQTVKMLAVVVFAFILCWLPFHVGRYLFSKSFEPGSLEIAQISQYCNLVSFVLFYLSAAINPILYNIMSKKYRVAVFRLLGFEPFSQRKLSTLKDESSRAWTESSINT
Summary of the method: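 Competition binding with membranes from LLC PK-1 cells transiently transfected with human GHS-R1a, incubated with 125I-His9-ghrelin and increasing concentrations of compound.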

[5] = target: T1, Growth hormone secretagogue receptor type 1; assay: Agonist activity at GHSR1a expressed in CHO cells assessed as accumulation of intracellular calcium level at 10 uM relative to ghrelin; assay type: functional, cell-based
Summary of the method: (§3)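 CHO cells transiently expressing GHS-R1a; intracellular Ca2+ accumulation read as fluorescence output. Increasing agonist concentrations were tested for dose-response; single-point activation at 10^-5 M is expressed as percent of the maximal response to ghrelin at 10^-7 M (100%).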

[6] = target: T1, Growth hormone secretagogue receptor type 1; assay: Antagonist activity at GHSR1a expressed in CHO cells assessed as inhibition of ghrelin induced accumulation of intracellular calcium; assay type: functional, cell-based
Summary of the method: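 Antagonism measured in CHO cells transiently transfected with GHS-R1a: ghrelin dose-response curves of [Ca2+]i accumulation (fluorescence) run in the presence of various concentrations of test compound.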

Rattus norvegicus [7] = assay: Inhibition of hexarelin induced food intake per 100 gm of body weight in rat at 20 ug/kg, sc after 2 hrs; assay type: functional; summary of the method: as §1
Rattus norvegicus [8] = assay: Inhibition of hexarelin induced food intake per 100 gm of body weight in rat at 20 ug/kg, sc after 6 hrs; assay type: functional; summary of the method: as §1
Rattus norvegicus [9] = assay: Inhibition of hexarelin induced food intake per 100 gm of body weight in rat at 80 ug/kg, sc after 2 hrs; assay type: functional; summary of the method: as §1
Rattus norvegicus [10] = assay: Inhibition of hexarelin induced food intake per 100 gm of body weight in rat at 80 ug/kg, sc after 6 hrs; assay type: functional; summary of the method: as §1
Rattus norvegicus [11] = assay: Inhibition of hexarelin induced food intake per 100 gm of body weight in rat at 160 ug/kg, sc after 2 hrs; assay type: functional; summary of the method: as §1
Rattus norvegicus [12] = assay: Inhibition of hexarelin induced food intake per 100 gm of body weight in rat at 160 ug/kg, sc after 6 hrs; assay type: functional; summary of the method: as §1
Rattus norvegicus [13] = assay: Inhibition of hexarelin induced food intake per 100 gm of body weight in rat at 320 ug/kg, sc after 2 hrs; assay type: functional; summary of the method: as §1
[14] = target: T2, Cholecystokinin receptor type A (Homo sapiens) (UniProt P32238); assay: Binding affinity at CCK1 receptor at 10 uM
T2 sequence (whole entry): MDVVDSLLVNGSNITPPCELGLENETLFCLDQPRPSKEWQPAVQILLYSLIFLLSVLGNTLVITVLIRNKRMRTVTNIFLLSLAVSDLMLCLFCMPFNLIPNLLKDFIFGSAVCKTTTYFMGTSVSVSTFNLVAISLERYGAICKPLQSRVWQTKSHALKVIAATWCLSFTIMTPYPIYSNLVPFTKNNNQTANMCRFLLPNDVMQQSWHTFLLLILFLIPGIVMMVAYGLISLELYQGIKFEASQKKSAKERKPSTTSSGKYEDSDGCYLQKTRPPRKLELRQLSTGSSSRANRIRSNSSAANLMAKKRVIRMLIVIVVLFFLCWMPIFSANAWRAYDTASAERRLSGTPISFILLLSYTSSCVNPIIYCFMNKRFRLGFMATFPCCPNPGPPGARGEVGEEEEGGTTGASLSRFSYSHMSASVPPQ

[15] = target: Motilin receptor (Homo sapiens) (UniProt O43193); assay: Binding affinity at motilin receptor at 10 uM
Motilin receptor (Homo sapiens), sequence (O43193 whole entry): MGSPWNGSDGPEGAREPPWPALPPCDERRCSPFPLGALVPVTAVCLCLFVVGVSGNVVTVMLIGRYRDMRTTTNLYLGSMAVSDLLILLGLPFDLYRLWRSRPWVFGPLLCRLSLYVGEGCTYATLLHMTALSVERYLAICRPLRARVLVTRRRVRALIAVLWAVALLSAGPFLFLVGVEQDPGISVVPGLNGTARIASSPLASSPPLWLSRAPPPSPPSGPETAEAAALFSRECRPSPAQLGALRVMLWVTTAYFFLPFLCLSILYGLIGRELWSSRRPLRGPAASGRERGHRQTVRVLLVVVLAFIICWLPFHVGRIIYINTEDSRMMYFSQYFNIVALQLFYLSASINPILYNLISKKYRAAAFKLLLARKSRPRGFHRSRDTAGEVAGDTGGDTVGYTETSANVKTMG

[16] = target: Substance-P receptor (Homo sapiens) (UniProt P25103); assay: Binding affinity at tachykinin 2 receptor at 10 uM
Substance-P receptor (Homo sapiens), sequence (P25103 whole entry): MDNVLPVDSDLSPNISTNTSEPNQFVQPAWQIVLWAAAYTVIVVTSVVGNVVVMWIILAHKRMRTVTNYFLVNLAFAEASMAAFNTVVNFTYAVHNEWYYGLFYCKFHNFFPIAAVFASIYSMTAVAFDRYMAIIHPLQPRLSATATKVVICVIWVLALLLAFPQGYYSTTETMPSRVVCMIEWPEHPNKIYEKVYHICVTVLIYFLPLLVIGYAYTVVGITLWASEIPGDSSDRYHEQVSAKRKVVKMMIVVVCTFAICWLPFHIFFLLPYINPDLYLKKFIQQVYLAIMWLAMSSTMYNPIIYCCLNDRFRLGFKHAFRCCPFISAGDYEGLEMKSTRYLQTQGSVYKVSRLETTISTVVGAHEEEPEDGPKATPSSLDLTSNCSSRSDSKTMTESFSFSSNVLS

[17] = target: Vasopressin V1a receptor (Homo sapiens) (UniProt P37288); assay: Binding affinity at vasopressin 1a receptor at 10 uM
Vasopressin V1a receptor (Homo sapiens), sequence (P37288 whole entry, looked up): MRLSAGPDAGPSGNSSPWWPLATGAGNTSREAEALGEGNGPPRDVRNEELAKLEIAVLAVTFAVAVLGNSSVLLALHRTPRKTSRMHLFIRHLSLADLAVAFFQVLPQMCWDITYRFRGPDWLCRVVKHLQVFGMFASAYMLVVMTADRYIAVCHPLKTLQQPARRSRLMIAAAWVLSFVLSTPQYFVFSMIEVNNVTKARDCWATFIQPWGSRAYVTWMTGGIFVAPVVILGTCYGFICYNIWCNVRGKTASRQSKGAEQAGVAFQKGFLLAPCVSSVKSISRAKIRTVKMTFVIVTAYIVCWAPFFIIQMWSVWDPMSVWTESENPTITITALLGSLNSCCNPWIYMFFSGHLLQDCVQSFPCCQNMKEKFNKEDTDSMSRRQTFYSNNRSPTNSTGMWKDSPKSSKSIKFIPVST

Rattus norvegicus [18] = assay: Inhibition of hexarelin induced food intake in rat at 20 ug/kg, sc; assay type: functional
Rattus norvegicus [19] = assay: Inhibition of hexarelin induced food intake in rat at 80 ug/kg, sc; assay type: functional
Rattus norvegicus [20] = assay: Effect on growth hormone secretion in infant rat at 80 ug/kg, sc; assay type: functional; summary of the method: as §2
Rattus norvegicus [21] = assay: Effect on food intake per 100 gm of body weight in rat at 80 ug/kg, sc after 2 hrs; assay type: functional; summary of the method: as §1
Rattus norvegicus [22] = assay: Effect on food intake per 100 gm of body weight in rat at 80 ug/kg, sc after 6 hrs; assay type: functional; summary of the method: as §1
[23] = target: T1, Growth hormone secretagogue receptor type 1; assay: Agonist activity at GHSR1a expressed in CHO cells assessed as accumulation of intracellular calcium level; assay type: functional, cell-based; summary of the method: as §3

| SMILES | IC50 [4] | Activity [5] | Kb [6] | further results |
| --- | --- | --- | --- | --- |
| COc1ccc(Cn2c(CCc3c[nH]c4ccccc34)nnc2[C@@H](Cc2c[nH]c3ccccc23)NC(=O)c2cnccn2)c(OC)c1 | 18.5 nM | 0% | 97 nM | Activity (Rattus norvegicus [1]): 0.21 g; Activity (Rattus norvegicus [2]): 173.61 ng/mL; Activity (Rattus norvegicus [3]): 15.32 ng/mL; Activity (Rattus norvegicus [7]): 0.66 g; Activity (Rattus norvegicus [8]): 0.66 g; inhibition in vivo at 0.02 mg/kg (Rattus norvegicus [8]; Rattus norvegicus, sc, 6 h): 47%; Activity (Rattus norvegicus [9]): 0.23 g; Activity (Rattus norvegicus [10]): 0.23 g; Activity (Rattus norvegicus [11]): 0.29 g; Activity (Rattus norvegicus [12]): 0.31 g; Activity (Rattus norvegicus [13]): 0.2 g |
| COc1ccc(Cn2c(CCc3ccccc3)nnc2[C@@H](Cc2c[nH]c3ccccc23)NC(=O)c2ccncc2)c(OC)c1 | 58 nM | 0% | 93 nM | – |
| COc1ccc(Cn2c(CCc3ccccc3)nnc2[C@@H](Cc2c[nH]c3ccccc23)NC(=O)CCc2cccnc2)cc1 | 177 nM | 5% | – | – |
| CCc1ccc(Cn2c(CCc3ccccc3)nnc2[C@@H](Cc2c[nH]c3ccccc23)NC(=O)Cc2ccccn2)cc1 | 51 nM | 0% | 124 nM | – |
| COc1ccc(Cn2c(CCc3c[nH]c4ccccc34)nnc2[C@@H](Cc2c[nH]c3ccccc23)NC(=O)c2ccccn2)cc1 | 1.9 nM | 0% | 102 nM | – |
| COc1ccc(Cn2c(CCc3c[nH]c4ccccc34)nnc2[C@@H](Cc2c[nH]c3ccccc23)NC(=O)c2ccccn2)c(OC)c1 | 1.8 nM | 0% | 19 nM | – |
| COc1ccc(Cn2c(CCc3ccccc3)nnc2[C@@H](Cc2c[nH]c3ccccc23)NC(=O)Cc2ccncc2)cc1 | 270 nM | 6% | – | – |
| O=C(Cc1ccccn1)N[C@H](Cc1c[nH]c2ccccc12)c1nnc(CCc2c[nH]c3ccccc23)n1Cc1ccccc1 | 61 nM | 4% | 41 nM | – |
| COc1ccc(Cn2c(CCc3c[nH]c4ccccc34)nnc2[C@@H](Cc2c[nH]c3ccccc23)NC(=O)Cc2ccncc2)cc1 | 76 nM | 3% | 10 nM | – |
| CCc1ccc(Cn2c(CCc3ccccc3)nnc2[C@@H](Cc2c[nH]c3ccccc23)NC(=O)c2ccccn2)cc1 | 67 nM | 0% | 513 nM | – |
| COc1ccc(Cn2c(CCc3c[nH]c4ccccc34)nnc2[C@@H](Cc2c[nH]c3ccccc23)NC(=O)C(C)(C)N)c(OC)c1 | 108 nM | 0% | 14 nM | – |
| CCc1ccc(Cn2c(CCc3ccccc3)nnc2[C@@H](Cc2c[nH]c3ccccc23)NC(=O)c2cnccn2)cc1 | 89 nM | 0% | 76 nM | – |
| COc1ccc(Cn2c(CCc3ccccc3)nnc2[C@@H](Cc2c[nH]c3ccccc23)NC(=O)C(C)(C)N)cc1 | 11 nM | 0% | 5 nM | Activity (Rattus norvegicus [2]): 220.52 ng/mL; Activity (Rattus norvegicus [3]): 5.28 ng/mL |
| COc1ccc(Cn2c(CCc3ccccc3)nnc2[C@@H](Cc2c[nH]c3ccccc23)NC(=O)c2ccccn2)c(OC)c1 | 1.1 nM | 0% | 25 nM | Activity (Rattus norvegicus [1]): 1.23 g; Activity (Rattus norvegicus [2]): 138.39 ng/mL; Activity [14]: Active; Activity [15]: Active; Activity [16]: Active; Activity [17]: Active; inhibition in vivo at 0.02 mg/kg (Rattus norvegicus [18]): -44%; inhibition in vivo at 0.08 mg/kg (Rattus norvegicus [19]): -98%; Activity (Rattus norvegicus [3]): 13.06 ng/mL; Activity (Rattus norvegicus [7]): 0.56 g; Activity (Rattus norvegicus [8]): 0.56 g; Activity (Rattus norvegicus [9]): 0.02 g; Activity (Rattus norvegicus [10]): 0.02 g; Activity (Rattus norvegicus [11]): 0.21 g; Activity (Rattus norvegicus [12]): 0.21 g; Activity (Rattus norvegicus [13]): 1.23 g |
| COc1ccc(Cn2c(CCc3ccccc3)nnc2[C@@H](Cc2c[nH]c3ccccc23)NC(=O)Cc2cccnc2)cc1 | 29 nM | 3% | 93 nM | – |
| Cc1[nH]c2ccccc2c1C[C@@H](NC(=O)[C@@H](N)Cc1c[nH]cn1)C(=O)N[C@@H](C)C(=O)N[C@@H](Cc1c[nH]c2ccccc12)C(=O)N[C@H](Cc1ccccc1)C(=O)N[C@@H](CCCCN)C(N)=O [EXAMORELIN] (H-H[dTrp(2-Me)]AW[dF]K-NH2) | – | – | – | Activity (Rattus norvegicus [20]): 253.82 ng/mL; Activity (Rattus norvegicus [21]): 1.06 g; Activity (Rattus norvegicus [22]): 1.45 g |
| COc1ccc(-n2c(CCc3ccccc3)nnc2[C@@H](Cc2c[nH]c3ccccc23)NC(=O)c2cnccn2)c(OC)c1 | 300 nM | 1% | – | – |

| SMILES | IC50 [4] | Activity [5] | Kb [6] | further results |
| --- | --- | --- | --- | --- |
| O=C(N[C@H](Cc1c[nH]c2ccccc12)c1nnc(CCc2c[nH]c3ccccc23)n1-c1ccccc1)c1ccccn1 | 160 nM | 0% | – | – |
| COc1ccc(Cn2c(CCc3ccccc3)nnc2[C@@H](Cc2c[nH]c3ccccc23)NC(=O)c2ccncc2)cc1 | 220 nM | 0% | – | – |
| O=C(Cc1ccccn1)N[C@H](Cc1c[nH]c2ccccc12)c1nnc(CCc2ccccc2)n1-c1ccccc1 | 700 nM | 0% | – | – |
| COc1ccc(-n2c(CCc3ccccc3)nnc2[C@@H](Cc2c[nH]c3ccccc23)NC(=O)c2ccccn2)c(OC)c1 | 33 nM | 0% | 65 nM | – |
| CCc1ccc(-n2c(CCc3c[nH]c4ccccc34)nnc2[C@@H](Cc2c[nH]c3ccccc23)NC(=O)c2ccccn2)cc1 | 49 nM | 0% | 129 nM | – |
| COc1ccc(Cn2c(CCc3ccccc3)nnc2[C@@H](Cc2c[nH]c3ccccc23)NC(=O)C(C)(C)N)c(OC)c1 | 60 nM | 0% | 17 nM | – |
| CCc1ccc(Cn2c(CCc3ccccc3)nnc2[C@@H](Cc2c[nH]c3ccccc23)NC(=O)c2ccncc2)cc1 | > 1000 nM | 0% | – | – |
| O=C(N[C@H](Cc1c[nH]c2ccccc12)c1nnc(CCc2ccccc2)n1-c1ccccc1)c1ccccn1 | 105 nM | 0% | – | – |
| COc1ccc(Cn2c(CCc3ccccc3)nnc2[C@@H](Cc2c[nH]c3ccccc23)NC(=O)c2ccccn2)cc1 | 0.7 nM | 0% | 12 nM | – |
| COc1ccc(Cn2c(CCc3c[nH]c4ccccc34)nnc2[C@@H](Cc2c[nH]c3ccccc23)NC(=O)Cc2ccccn2)c(OC)c1 | 34 nM | 0% | 14 nM | – |
| COc1ccc(Cn2c(CCc3ccccc3)nnc2[C@@H](Cc2c[nH]c3ccccc23)NC(=O)c2ccccc2)c(OC)c1 | 11.8 nM | 31% | – | EC50 [23]: 16 nM |
| COc1ccc(Cn2c(CCc3c[nH]c4ccccc34)nnc2[C@@H](Cc2c[nH]c3ccccc23)NC(=O)C2CCNCC2)cc1 | 0.6 nM | – | – | EC50 [23]: 1.6 nM |
| CCc1ccc(Cn2c(CCc3ccccc3)nnc2[C@@H](Cc2c[nH]c3ccccc23)NC(=O)Cc2cccnc2)cc1 | 480 nM | 3% | – | – |
| COc1ccc(Cn2c(CCc3ccccc3)nnc2[C@@H](Cc2c[nH]c3ccccc23)NCc2ccccc2)c(OC)c1 | > 1000 nM | 20% | – | – |
| COc1ccc(Cn2c(CCc3ccccc3)nnc2[C@@H](Cc2c[nH]c3ccccc23)NC(=O)Cc2ccccn2)cc1 | 3 nM | 6% | 6 nM | – |
| CCc1ccc(-n2c(CCc3c[nH]c4ccccc34)nnc2[C@@H](Cc2c[nH]c3ccccc23)NC(=O)Cc2ccccn2)cc1 | 96 nM | 0% | 34 nM | – |
| COc1ccc(Cn2c(CCc3c[nH]c4ccccc34)nnc2[C@@H](Cc2c[nH]c3ccccc23)NC(=O)[C@H]2CCCC[C@H]2N)c(OC)c1 | 140 nM | 4% | 140 nM | – |
